Assay [1] in a line: inhibitors of TNFa-induced NFkB p65 translocation, primary screen, imaging, HUVEC, MLSMR starter and 10KST1 sets (AID 438;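 active means inhibition above 20% together with a positive visual image hit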;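 further: compound added about 3h40 before a 20 min TNFalpha stimulation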;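 on inhibition: signal is the nuclear over cytoplasmic p65 intensity ratio per well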). The settings on record: HUVEC TNFa-induced p65 nuclear translocation; cell count: measured here: nuclei count (cytotoxicity indicator), at 2.08 µM; inhibition: at 2 µM, stronger effect = higher value, 0% TNFa-plus-vehicle, 100% no-TNFa wells.
Assay [2] in a line: inhibitors of mutant huntingtin aggregation, primary screen, imaging, exon1htt(103Q)mCFP cells, high-content imaging (AID 483;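 active means visual image review flags a hit and inhibition of aggregation exceeds 20%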;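 further: compound exposure lasted 3 days before fixation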;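 on nuclei count: percent of the per-plate median nuclei count of sample wells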). The settings on record: exon1htt(103Q)mCFP cell line, aggregate imaging, at 2 µM; inhibition of aggregation: stronger effect = higher value; nuclei count: measured here: cell count, toxicity.
Assay [3] can be described thus: inhibitors of E-selectin induction by TNFa, primary screen, imaging, HUVEC, immunofluorescence, MLSMR starter and 10KST1 sets (AID 487).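 On inhibition: signal is fraction of cell area covered by stained E-selectin grains.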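 On nuclei count: 100% = median nuclei count of all wells on the same plate.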 The settings on record: HUVEC TNFalpha-induced E-selectin immunofluorescence imaging, at 2 µM; inhibition: stronger effect = higher value; nuclei count: measured here: cell number, toxicity.
The target of assay [4] is Voltage-gated potassium channel subunit beta-2 (Rattus norvegicus) (UniProt P62483). Nature of the assay: KvBeta enzyme negative modulators, primary screen, biochemical, NADPH fluorescence (AID 622;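 active means fluorescence slope higher than the sample average by over 3 SD, cut at about -0.22 in these data, passing the limit was not always enough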;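 further: slope of raw intensity against log time taken from 70 to 1610 s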). The settings on record: recombinant KvBeta, 4-cyanobenzaldehyde reduction, at 10 µM, stronger effect = higher value.
Sequence of Voltage-gated potassium channel subunit beta-2 (Rattus norvegicus) (P62483 whole entry, looked up): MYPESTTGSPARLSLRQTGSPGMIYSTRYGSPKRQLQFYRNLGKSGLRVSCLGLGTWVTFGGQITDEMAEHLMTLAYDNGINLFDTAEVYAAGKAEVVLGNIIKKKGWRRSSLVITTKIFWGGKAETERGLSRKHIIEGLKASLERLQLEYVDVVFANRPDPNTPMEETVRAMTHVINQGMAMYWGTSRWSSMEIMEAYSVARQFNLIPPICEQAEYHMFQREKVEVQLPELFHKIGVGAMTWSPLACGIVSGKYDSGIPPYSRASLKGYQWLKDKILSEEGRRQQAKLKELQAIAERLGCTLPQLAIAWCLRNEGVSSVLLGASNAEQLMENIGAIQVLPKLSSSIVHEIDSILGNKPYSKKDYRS
The target is the same in assay [5]. The assay can be described thus: KvBeta positive modulators, primary screen, biochemical, NADPH fluorescence (AID 623;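 active means NADPH fluorescence slope more negative than the mean of all samples by about 3 SD, 99.7% confidence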;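 further: fluorescence intensity change per second fitted from 20 to 320 s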). The settings on record: Recombinant KvBeta, NADPH fluorescence decrease slope, 10 min; at 10 µM; stronger effect = lower value.
In assay [6] the target is Muscarinic acetylcholine receptor M4 (Homo sapiens) (UniProt P08173). Nature of the assay: compounds altering M4/GIRK thallium flux, either direction, primary screen, M4 allosteric agonist project, cell-based, HEK293 M4/GIRK, BTC-AM (AID 625;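 active means fluorescence slope after compound addition differing from the mean of all tested samples at 99.7% confidence, mostly higher but some lower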;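 further: thallium influx through GIRK channels coupled to M4 in HEK293 cells with BTC-AM dye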). The settings on record: at 10 µM, actives lie on both sides. An outline of the steps:
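assay system = HEK293 cells with M4 receptor and GIRK channels | medium = pH 7.3 thallium assay buffer | doses = 10 µM final, single point | timing = cells overnight at 37 °C, BTC-AM loading 1 h, reads 2 min total | signal = BTC-AM fluorescence, 1 Hz kinetic reads | read-out = post-addition slope, 15–24 s, of baseline-normalized fluorescence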

Assay [7] in a line: inhibitors of Sendai virus-induced IRF3 signaling, primary screen, TLR/RLR signaling modifier project, cell-based, Sendai virus stimulus, luciferase, 10K MLSCN set (AID 602276;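 active means inhibition at or above 50% at 10 µM; inactive means inhibition below 50%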;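 further: firefly luciferase from ISG56 promoter only with Renilla not read in this screen; 0% = Sendai virus plus DMSO and 100% = medium plus DMSO without virus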). The settings on record: HEK293 RL24 IRF3 luciferase reporter, at 10 µM, stronger effect = higher value. (In general: A reporter such as luciferase makes a cellular process visible.)
The nature of assay [8]: inhibitors of poly I:C-induced TLR3 signaling, primary screen, cell-based, poly I:C stimulus, luciferase, 10K MLSCN set (AID 602277;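 active means inhibition of the reporter signal at or above 50%; inactive means inhibition below 50%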). The settings on record: HEK293-TLR3 RL24 IRF3 luciferase reporter, at 10 µM, stronger effect = higher value.

Active and inactive are the calls of the source.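 How the source made its calls, unless noted: active means visually confirmed hit in the image check and inhibition above 20%; inconclusive means visually confirmed hit but inhibition not above 20%; inactive means no visual hit in the image check.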

Sequence of Muscarinic acetylcholine receptor M4 (Homo sapiens) (P08173 whole entry, looked up): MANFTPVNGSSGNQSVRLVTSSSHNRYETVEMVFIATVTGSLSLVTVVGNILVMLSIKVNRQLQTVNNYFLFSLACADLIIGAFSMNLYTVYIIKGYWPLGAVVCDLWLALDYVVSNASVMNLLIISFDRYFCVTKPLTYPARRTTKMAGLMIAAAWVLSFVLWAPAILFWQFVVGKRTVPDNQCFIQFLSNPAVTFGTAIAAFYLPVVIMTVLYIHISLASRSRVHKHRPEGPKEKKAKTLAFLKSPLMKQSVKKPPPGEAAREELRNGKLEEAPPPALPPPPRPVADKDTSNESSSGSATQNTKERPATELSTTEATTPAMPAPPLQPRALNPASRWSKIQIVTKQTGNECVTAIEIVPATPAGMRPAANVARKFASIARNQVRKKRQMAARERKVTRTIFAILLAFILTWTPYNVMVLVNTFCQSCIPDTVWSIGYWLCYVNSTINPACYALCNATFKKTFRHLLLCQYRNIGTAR

Consider `O=C(CCN1CCN(c2ccc(F)cc2)CC1)Nc1ccccc1F`, for which the cell count in assay [1] came out at 315. Moreover, the inhibition was -2.1% (inactive) in assay [1], 19.6% (inactive) in assay [3], 16.9% (inactive) in assay [7] and 24.9% (inactive) in assay [8]. Also, in assay [2], the inhibition of aggregation is 34.9% (active). Moreover, the nuclei count in assay [2] was 84.8%; in assay [3], 87.8%. Further, the results for the fluorescence slope in assay [4] and in assay [6] were -0.446 (inactive) and 0.00622 (inactive), respectively. For the same molecule, in assay [5], the NADPH fluorescence slope is 0.000136 (inactive).

Take `O=C1NCCCc2c1no[n+]2[O-]`: the cell count in assay [1] turned out to be 381. Further, the inhibition in assay [1] was 5.3% (inactive); in assay [3], -31.3% (inactive); in assay [7], -17.2% (inactive); in assay [8], 6.4% (inactive). Also, the inhibition of aggregation in assay [2] is 19.4% (inactive). Further, the nuclei count in assay [2] was determined as 54.8%; in assay [3], 107%. For the same molecule, the fluorescence slope in assay [4] was -0.584 (inactive); in assay [6] it was 0.00512 (inactive). For the same molecule, the NADPH fluorescence slope in assay [5] was -6.4e-06 (inactive).

As for `Cc1occc1C(=O)Nc1cccnc1`, the cell count in assay [1] stood at 537. The inhibition in assay [1] was -21.3% (inactive); in assay [3] it was -9.9% (inactive); in assay [7] it was 18.2% (inactive); in assay [8], 7.63% (inactive). For the same molecule, in assay [2], the inhibition of aggregation was -33.6% (inactive). For the same molecule, the nuclei count in assay [2] came to 108%; in assay [3], 84.1%. Besides, the fluorescence slope in assay [4] is -0.538 (inactive); in assay [6] it was 0.00413 (inactive). Also, the NADPH fluorescence slope in assay [5] is -4.1e-05 (inactive).

With `Cc1ccc(-c2nc(-c3cccnc3)no2)c(C)c1`, the cell count in assay [1] is 357. Besides, the inhibition was 4.2% (inactive) in assay [1], -54.5% (inactive) in assay [3], -33.6% (inactive) in assay [7] and -111% (inactive) in assay [8]. Besides, the inhibition of aggregation in assay [2] was -8% (inactive). The nuclei count in assay [2] stood at 107%; in assay [3], 105%. Besides, the fluorescence slope in assay [4] was -0.571 (inactive); in assay [6], 0.00802 (inactive). In assay [5], the NADPH fluorescence slope was -3.5e-05 (inactive).

For the molecule `CCCCC(=O)Nc1nn(CCC)c2nc3ccccc3cc12`, the cell count in assay [1] was determined as 363. Also, the inhibition in assay [1] was 4.2% (inactive); in assay [3] it was -44.8% (inactive); in assay [7], 10.1% (inactive); in assay [8], -0.131% (inactive). For the same molecule, in assay [2], the inhibition of aggregation is -14.8% (inactive). The figures for the nuclei count in assay [2] and in assay [3] were 108% and 116%, respectively. The fluorescence slope was -0.568 (inactive) in assay [4] and 0.00381 (inactive) in assay [6]. The NADPH fluorescence slope in assay [5] was -3.3e-05 (inactive).

For the molecule `Cn1c(=O)n(C)c2cc(CNc3ccc(N4CCOCC4)c(C(=O)O)c3)ccc21`, the cell count in assay [1] stood at 350. Further, the inhibition in assay [1] is -0.2% (inactive); in assay [3], -9.8% (inactive); in assay [7], 13.1% (inactive); in assay [8], 5.3% (inactive). Besides, the inhibition of aggregation in assay [2] is 3% (inactive). Also, the nuclei count in assay [2] is 107%; in assay [3] it was 110%. In addition, the fluorescence slope in assay [4] was -0.423 (inactive); in assay [6] it was 0.00799 (inactive). The NADPH fluorescence slope in assay [5] was 0.00012 (inactive).

Regarding `Cc1noc(C)c1S(=O)(=O)NCCN1CCN(c2ccccc2)CC1`, the cell count in assay [1] was determined as 413. Besides, the inhibition in assay [1] was -5.2% (inactive); in assay [3] it was -42.6% (inactive); in assay [7] it was 12.9% (inactive); in assay [8] it was 20.2% (inactive). For the same molecule, the inhibition of aggregation in assay [2] is -8.9% (inactive). Moreover, the nuclei count was found to be 118% in assay [2] and 141% in assay [3]. Further, the fluorescence slope in assay [4] is -0.546 (inactive); in assay [6], 0.0066 (inactive). Further, the NADPH fluorescence slope in assay [5] was 4.8e-05 (inactive).

Consider `FC(F)(F)C(F)(F)C(F)(F)c1nnc2ccc(N3CCOCC3)nn12`, for which the cell count in assay [1] is 420. The inhibition in assay [1] was 7.9% (inactive); in assay [3], -41.2% (inactive); in assay [7], -12% (inactive); in assay [8] it was -3.61% (inactive). Moreover, the inhibition of aggregation in assay [2] was -8.6% (inactive). Moreover, the figures for the nuclei count in assay [2] and in assay [3] were 102% and 111%, respectively. Further, the values for the fluorescence slope in assay [4] and in assay [6] were -0.51 (inactive) and 0.0046 (inactive), respectively. The NADPH fluorescence slope in assay [5] is 7.7e-05 (inactive).

Consider `OCCN1CCN(CC(O)COc2ccc3ccccc3c2)CC1` (centres undefined), for which the cell count in assay [1] is 581. For the same molecule, the inhibition was -10.8% (inactive) in assay [1], -51.6% (inactive) in assay [3], 11.6% (inactive) in assay [7] and 15.2% (inactive) in assay [8]. Also, the inhibition of aggregation in assay [2] is 0.6% (inactive). Further, the nuclei count in assay [2] is 101%; in assay [3], 106%. Further, the fluorescence slope was -0.414 (inactive) in assay [4] and 0.00595 (inactive) in assay [6]. For the same molecule, the NADPH fluorescence slope in assay [5] is -7.3e-05 (inactive).

In the case of `CCOc1ccc(-n2c(=O)cc(N3CCN(c4ccccc4)CC3)[nH]c2=O)cc1`, in assay [1], the cell count turned out to be 542. Besides, the inhibition in assay [1] was -4.4% (inactive); in assay [3], -40.5% (inactive); in assay [7], 12.1% (inactive); in assay [8] it was 11.2% (inactive). For the same molecule, the inhibition of aggregation in assay [2] was -3.5% (inactive). For the same molecule, the values for the nuclei count in assay [2] and in assay [3] were 87.1% and 108%, respectively. The fluorescence slope in assay [4] is -0.411 (inactive); in assay [6], 0.00553 (inactive). Further, the NADPH fluorescence slope in assay [5] was -1.6e-05 (inactive).

For `CCOC(=O)CN1C2=NCCN2c2ccccc21`, the cell count in assay [1] came out at 428. The inhibition is 3.8% (inactive) in assay [1], -107% (inactive) in assay [3], 13.8% (inactive) in assay [7] and 18.8% (inactive) in assay [8]. In addition, in assay [2], the inhibition of aggregation was -1.1% (inactive). Further, the figures for the nuclei count in assay [2] and in assay [3] were 76.3% and 125%, respectively. Also, the fluorescence slope in assay [4] was -0.605 (inactive); in assay [6], 0.00469 (inactive). In addition, the NADPH fluorescence slope in assay [5] is -8.6e-06 (inactive).

In the case of `O=C(NCCc1cccc(Cl)c1)c1cccnc1`, in assay [1], the cell count was found to be 341. Further, the inhibition in assay [1] is -8% (inactive); in assay [3], -194% (inactive); in assay [7], -14.6% (inactive); in assay [8], -52% (inactive). Moreover, the inhibition of aggregation in assay [2] is -14.1% (inactive). The nuclei count in assay [2] came to 95.5%; in assay [3] it was 119%. The figures for the fluorescence slope in assay [4] and in assay [6] were -0.562 (inactive) and 0.00601 (inactive), respectively. Also, the NADPH fluorescence slope in assay [5] is -1.7e-05 (inactive).

Take `Cn1c(=O)c2c(nc(NCCc3ccccc3)n2CC(=O)NCCc2ccccc2)n(C)c1=O`: the cell count in assay [1] came to 339. Moreover, the inhibition in assay [1] was 2.5% (inactive); in assay [3], -86.4% (inactive); in assay [7], 30.2% (inactive); in assay [8], 31.9% (inactive). For the same molecule, the inhibition of aggregation in assay [2] is 6.2% (inactive). Besides, the nuclei count worked out at 94.2% in assay [2] and 105% in assay [3]. The fluorescence slope is -0.575 (inactive) in assay [4] and 0.00514 (inactive) in assay [6]. The NADPH fluorescence slope in assay [5] is 2.8e-06 (inactive).

Regarding `Cc1cncn1CCc1nc2c3ccccc3nc(=S)n2[nH]1`, in assay [1], the cell count came out at 537. Further, the inhibition is 0% (inactive) in assay [1], -141% (inactive) in assay [3], 17% (inactive) in assay [7] and 28.8% (inactive) in assay [8]. Moreover, in assay [2], the inhibition of aggregation was 4.4% (inactive). Moreover, the nuclei count in assay [2] worked out at 67.3%; in assay [3], 110%. The fluorescence slope in assay [4] was -0.432 (inactive); in assay [6] it was 0.00558 (inactive). The NADPH fluorescence slope in assay [5] is 1.4e-06 (inactive).

One may read the inhibition as the relative decrease from the control value, in per cent.

Values taken from PubChem BioAssay.
